Results published in ChEMBL document CHEMBL5316280, “Development of N-(1-Adamantyl)benzamides as Novel Anti-Inflammatory Multitarget Agents Acting as Dual Modulators of the Cannabinoid CB2 Receptor and Fatty Acid Amide Hydrolase” (J Med Chem, 2023).
Active and inactive are the calls of the source. The rule behind the calls is not given here.

Assays:
Cannabinoid receptor 1 [1] = target: T1, Cannabinoid receptor 1 (Homo sapiens, UniProt P21554); assay: Agonist activity at human CB1 receptor in CHO cells incubated for 15 mins by plate reader analysis
THP-1 [2] = assay: Antiinflammatory activity in human THP-1 macrophages assessed as decrease in IFNgamma level incubated for 24 hrs by ELISA based qRT-PCR analysis; type: functional, cell-based
In short: (§1)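 THP-1 cells were seeded at 1 x 10⁵ cells/ml for 48 h. For macrophages, cells were differentiated with 0.01 µM PMA for 48 h; monocytes received no PMA. Cells were then given 24 h with or without 10 µg/ml LPS, plus ligands alone or with the CB2R inverse agonist JTE907 (10 µM). Cytokines were measured in 5 µL supernatant (from 1 x 10⁴ cells) by ProQuantum immunoassay, read as pg/ml from kit titration curves; n=3.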

THP-1 [3] = assay: Antiinflammatory activity in human THP-1 macrophages assessed as decrease in IL-1beta level incubated for 24 hrs in presence of […] by ELISA based qRT-PCR analysis; type: functional, cell-based
In short: as §1

THP-1 [4] = assay: Antiinflammatory activity in human THP-1 monocytes assessed as increase in IL-4 level incubated for 24 hrs in presence of […] by ELISA based qRT-PCR analysis; type: functional, cell-based
In short: as §1

Cannabinoid receptor 2 = Cannabinoid receptor 2 (Homo sapiens, UniProt P34972); assay: Displacement of [3H]CP55940 from recombinant human CB2 receptor expressed in HEK293 cell membrane incubated for 90 mins by beta scintillation counter method; type: cell membranes
In short: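 HEK293 membranes stably expressing human CB2 (50 µg protein/well) competed with 0.2 nM [3H]-CP55,940 (final) against test compound at 10⁻¹²–10⁻⁵ M in Tris-HCl 50 mM, EGTA 2.5 mM, MgCl₂ 5 mM, 0.1% fatty-acid-free BSA, pH 7.4; 90 min at 30 °C. Nonspecific binding defined with 10 µM GW405833.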

THP-1 [5] = assay: Antiinflammatory activity in human THP-1 macrophages assessed as increase in IL-10 level incubated for 24 hrs in presence of […] by ELISA based qRT-PCR analysis; type: functional, cell-based
In short: as §1

THP-1 [6] = assay: Antiinflammatory activity in human THP-1 monocytes assessed as decrease in IFNgamma level incubated for 24 hrs by ELISA based qRT-PCR analysis; type: functional, cell-based
In short: as §1

THP-1 [7] = assay: Antiinflammatory activity in human THP-1 macrophages assessed as decrease in IFNgamma level incubated for 24 hrs in presence of […] by ELISA based qRT-PCR analysis; type: functional, cell-based
In short: as §1

[8] = Metal chelating activity assessed as Fe2+-compound complex formation incubated for 15 mins by Ferrozine based assay
In short: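 FeSO₄ (25 µM) in water incubated with or without test compound (100 µM, DMSO) for 15 min at room temperature, 300 µL final. Ferrozine then added (1 mM final), shaken 15 min at room temperature. Absorbance of the ferrozine–Fe(II) magenta complex read at 562 nm; chelation seen as reduced complex formation.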

Cannabinoid receptor 1 [9] = target: T1, Cannabinoid receptor 1; assay: Displacement of [3H]CP55940 from recombinant human CB1 receptor expressed in HEK293 cell membrane incubated for 60 mins by beta scintillation counter method
THP-1 [10] = assay: Antiinflammatory activity in human THP-1 monocytes assessed as decrease in IL-6 level incubated for 24 hrs by ELISA based qRT-PCR analysis; type: functional, cell-based
In short: as §1

THP-1 [11] = assay: Antiinflammatory activity in human THP-1 macrophages assessed as decrease in TNFalpha level incubated for 24 hrs in presence of […] by ELISA based qRT-PCR analysis; type: functional, cell-based
In short: as §1

THP-1 [12] = assay: Antiinflammatory activity in human THP-1 monocytes assessed as decrease in IL-6 level incubated for 24 hrs in presence of […] by ELISA based qRT-PCR analysis; type: functional, cell-based
In short: as §1

THP-1 [13] = assay: Antiinflammatory activity in human THP-1 macrophages assessed as decrease in IL-6 level incubated for 24 hrs in presence of […] by ELISA based qRT-PCR analysis; type: functional, cell-based
In short: as §1

THP-1 [14] = assay: Antiinflammatory activity in LPS-activated human THP-1 monocytes assessed as decrease in IL-6 level incubated for 24 hrs by ELISA based qRT-PCR analysis; type: functional, cell-based
In short: as §1

THP-1 [15] = assay: Antiinflammatory activity in LPS-activated human THP-1 macrophages assessed as increase in IL-10 level incubated for 24 hrs by ELISA based qRT-PCR analysis; type: functional, cell-based
In short: as §1

THP-1 [16] = assay: Antiinflammatory activity in LPS-activated human THP-1 macrophages assessed as increase in IL-4 level incubated for 24 hrs by ELISA based qRT-PCR analysis; type: functional, cell-based
In short: as §1

T1 sequence (P21554 whole entry): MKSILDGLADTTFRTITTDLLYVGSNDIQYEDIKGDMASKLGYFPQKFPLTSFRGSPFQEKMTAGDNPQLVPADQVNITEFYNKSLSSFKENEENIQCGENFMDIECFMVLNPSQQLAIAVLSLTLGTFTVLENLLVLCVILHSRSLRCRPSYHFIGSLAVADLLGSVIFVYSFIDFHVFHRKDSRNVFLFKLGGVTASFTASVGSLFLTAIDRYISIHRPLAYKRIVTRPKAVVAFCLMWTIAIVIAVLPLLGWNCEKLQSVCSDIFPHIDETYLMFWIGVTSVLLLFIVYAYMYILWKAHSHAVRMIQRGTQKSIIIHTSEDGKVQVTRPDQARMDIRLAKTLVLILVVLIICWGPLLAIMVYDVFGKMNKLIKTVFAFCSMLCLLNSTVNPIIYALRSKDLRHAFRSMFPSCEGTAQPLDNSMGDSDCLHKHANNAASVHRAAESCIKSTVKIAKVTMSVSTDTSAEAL
Sequence of Cannabinoid receptor 2 (P34972 whole entry): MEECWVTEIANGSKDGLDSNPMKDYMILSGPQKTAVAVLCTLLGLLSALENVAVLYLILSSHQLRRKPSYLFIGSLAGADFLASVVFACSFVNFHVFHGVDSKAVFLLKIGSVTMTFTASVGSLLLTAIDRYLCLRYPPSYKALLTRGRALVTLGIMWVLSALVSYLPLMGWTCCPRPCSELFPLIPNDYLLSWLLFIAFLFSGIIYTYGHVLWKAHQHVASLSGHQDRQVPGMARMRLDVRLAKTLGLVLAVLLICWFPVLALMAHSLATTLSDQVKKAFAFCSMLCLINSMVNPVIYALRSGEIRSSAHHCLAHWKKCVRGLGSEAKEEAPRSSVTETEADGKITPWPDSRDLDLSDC

Q: What does the source list for CCCCCOc1ccccc1C(=O)NC12CC3CC(CC(C3)C1)C2?
A: EC50 (Cannabinoid receptor 1 [1]): 106 nM; Activity (THP-1 [2]): Active; Activity (THP-1 [3]): inactive; Activity (THP-1 [4]): inactive; Ki (Cannabinoid receptor 2): 10.8 nM; Activity (THP-1 [5]): inactive; Activity (THP-1 [6]): Active; Activity (THP-1 [7]): inactive; Activity [8]: Active; Ki (Cannabinoid receptor 1 [9]): 153 nM; Activity (THP-1 [10]): inactive; Activity (THP-1 [11]): inactive; Activity (THP-1 [12]): inactive; Activity (THP-1 [13]): inactive

Q: Which EC50 (Cannabinoid receptor 1 [1]) does the source give for O=C(NC12CC3CC(CC(C3)C1)C2)c1ccccc1OCC1CCCCC1 here?
A: 253 nM

Q: What about the Activity (THP-1 [2]) of the same molecule?
A: Active

Q: What about the Activity (THP-1 [3]) of the same molecule?
A: inactive

Q: What about the Activity (THP-1 [4]) of the same molecule?
A: inactive

Q: And the Ki (Cannabinoid receptor 2)?
A: 20.1 nM

Q: And the Activity (THP-1 [5])?
A: inactive

Q: What about the Activity (THP-1 [6]) of the same molecule?
A: Active

Q: And the Activity (THP-1 [7])?
A: inactive

Q: And the Activity [8]?
A: Active

Q: And the Activity (THP-1 [14])?
A: inactive

Q: What about the Ki (Cannabinoid receptor 1 [9]) of the same molecule?
A: 67.6 nM

Q: What about the Activity (THP-1 [10]) of the same molecule?
A: Active

Q: What about the Activity (THP-1 [11]) of the same molecule?
A: inactive

Q: And the Activity (THP-1 [12])?
A: inactive

Q: And the Activity (THP-1 [13])?
A: inactive

Q: For O=C(NC12CC3CC(CC(C3)C1)C2)c1ccccc1OCc1ccccc1, which EC50 (Cannabinoid receptor 1 [1]) is on record?
A: 489 nM

Q: What about the Activity (THP-1 [2]) of the same molecule?
A: Active

Q: And the Activity (THP-1 [15])?
A: inactive

Q: And the Activity (THP-1 [3])?
A: inactive

Q: What about the Activity (THP-1 [4]) of the same molecule?
A: inactive

Q: And the Activity (THP-1 [16])?
A: inactive

Q: And the Ki (Cannabinoid receptor 2)?
A: 14.8 nM

Q: What about the Activity (THP-1 [5]) of the same molecule?
A: inactive

Q: And the Activity (THP-1 [6])?
A: Active

Q: And the Activity (THP-1 [7])?
A: inactive

Q: And the Activity [8]?
A: Active

Q: And the Ki (Cannabinoid receptor 1 [9])?
A: 241 nM

Q: And the Activity (THP-1 [10])?
A: inactive

Q: And the Activity (THP-1 [11])?
A: inactive

Q: What about the Activity (THP-1 [12]) of the same molecule?
A: inactive

Q: What about the Activity (THP-1 [13]) of the same molecule?
A: inactive
